The values below come from ChEMBL document CHEMBL1154674, “Synthesis and evaluation of three 18F-labeled aminophenylbenzothiazoles as amyloid imaging agents” (J Med Chem, 2009).

Structures are written as SMILES.

Common to all, as to format: ADME, organism-based, Macaca mulatta
The nature of series [1]: Drug level in normal rhesus monkey pons assessed as standard uptake value at 81.2 MBq, iv after 14 mins by microPET. As to conditions: in vivo.
Series [2] is described as follows: Drug level in normal rhesus monkey pons assessed as standard uptake value at 81.2 MBq, iv after 175 mins by microPET. As to conditions: in vivo.
Series [3] is described as follows: Drug level in normal rhesus monkey white matter assessed as standard uptake value at 81.2 MBq, iv after 32.5 mins by microPET. As to conditions: in vivo.
A short description of series [4]: Drug level in normal rhesus monkey white matter assessed as standard uptake value at 81.2 MBq, iv after 42.5 mins by microPET. As to conditions: in vivo.
Series [5] in a line: Drug level in normal rhesus monkey thalamus assessed as standard uptake value at 81.2 MBq, iv after 1.5 mins by microPET. As to conditions: in vivo, 0.025 h.
Series [6] is described as follows: Drug level in normal rhesus monkey thalamus assessed as standard uptake value at 81.2 MBq, iv after 95 mins by microPET. As to conditions: in vivo.
The nature of series [7]: Drug level in normal rhesus monkey cerebellum assessed as standard uptake value at 81.2 MBq, iv after 37.5 mins by microPET. As to conditions: in vivo, 0.625 h. In short, it runs like this: (§1)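 One normal rhesus monkey, each tracer given iv via the vena saphena (81.2, 96.3 or 109.4 MBq), with 1 day between tracer injections. Dynamic brain μPET over 180 min used frames of 5 × 60 s, 5 × 120 s, 9 × 300 s and 12 × 600 s. Images were reconstructed by filtered back projection with a RAMP filter. Regional time-activity curves were expressed as SUV.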

Series [8] can be described thus: Drug level in normal rhesus monkey cerebellum assessed as standard uptake value at 81.2 MBq, iv after 175 mins by microPET. As to conditions: in vivo. The gist of the method:
as §1

The nature of series [9]: Drug level in normal rhesus monkey frontal cortex assessed as standard uptake value at 81.2 MBq, iv after 10 mins by microPET. As to conditions: in vivo. In short, it runs like this: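 Single normal rhesus monkey; each tracer given iv via the vena saphena, with 1 day between tracer injections. Dynamic μPET ran 180 min (5×60 s, 5×120 s, 9×300 s, 12×600 s). Images were reconstructed by filtered back projection with a RAMP filter. Regional time-activity curves were expressed as SUV.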

Series [10] is described as follows: Drug level in normal rhesus monkey parietal cortex assessed as standard uptake value at 96.3 MBq, iv after 42.5 mins by microPET. As to conditions: in vivo.
The nature of series [11]: Drug level in normal rhesus monkey parietal cortex assessed as standard uptake value at 96.3 MBq, iv after 155 mins by microPET. As to conditions: in vivo.
The nature of series [12]: Drug level in normal rhesus monkey white matter assessed as standard uptake value at 96.3 MBq, iv after 165 mins by microPET. As to conditions: in vivo, 2.75 h.
Series [13] can be described thus: Drug level in normal rhesus monkey thalamus assessed as standard uptake value at 96.3 MBq, iv after 2.5 mins by microPET. As to conditions: in vivo.
The nature of series [14]: Drug level in normal rhesus monkey thalamus assessed as standard uptake value at 96.3 MBq, iv after 10 mins by microPET. As to conditions: in vivo.
A short description of series [15]: Drug level in normal rhesus monkey pons assessed as standard uptake value at 96.3 MBq, iv after 4.5 mins by microPET. As to conditions: in vivo, 0.075 h.
Series [16] is described as follows: Drug level in normal rhesus monkey pons assessed as standard uptake value at 96.3 MBq, iv after 105 mins by microPET. As to conditions: in vivo, 1.75 h.
Series [17] can be described thus: Drug level in normal rhesus monkey parietal cortex assessed as standard uptake value at 96.3 MBq, iv after 6 mins by microPET. As to conditions: in vivo, 0.1 h.
Series [18] is described as follows: Drug level in normal rhesus monkey parietal cortex assessed as standard uptake value at 96.3 MBq, iv after 10 mins by microPET. As to conditions: in vivo.
The nature of series [19]: Drug level in normal rhesus monkey cerebellum assessed as standard uptake value at 96.3 MBq, iv after 32.5 mins by microPET. As to conditions: in vivo. The gist of the method: as §1
The nature of series [20]: Drug level in normal rhesus monkey frontal cortex assessed as standard uptake value at 96.3 MBq, iv after 1.5 mins by microPET. As to conditions: in vivo, 0.025 h.
Series [21] can be described thus: Drug level in normal rhesus monkey frontal cortex assessed as standard uptake value at 96.3 MBq, iv after 12 mins by microPET. As to conditions: in vivo, 0.2 h.
Series [22] can be described thus: Drug level in normal rhesus monkey frontal cortex assessed as standard uptake value at 96.3 MBq, iv after 57.5 mins by microPET. As to conditions: in vivo.
A short description of series [23]: Drug level in normal rhesus monkey pons assessed as standard uptake value at 109.4 MBq, iv after 37.5 mins by microPET. As to conditions: in vivo, 0.625 h.
A short description of series [24]: Drug level in normal rhesus monkey pons assessed as standard uptake value at 109.4 MBq, iv after 87 mins by microPET. As to conditions: in vivo, 1.45 h.
The nature of series [25]: Drug level in normal rhesus monkey thalamus assessed as standard uptake value at 109.4 MBq, iv after 93 mins by microPET. As to conditions: in vivo, 1.55 h.
The nature of series [26]: Drug level in normal rhesus monkey cerebellum assessed as standard uptake value at 109.4 MBq, iv after 9.5 mins by microPET. As to conditions: in vivo.
Series [27] is described as follows: Drug level in normal rhesus monkey cerebellum assessed as standard uptake value at 109.4 MBq, iv after 12.5 mins by microPET. As to conditions: in vivo.
Series [28] can be described thus: Drug level in normal rhesus monkey parietal cortex assessed as standard uptake value at 109.4 MBq, iv after 22.5 mins by microPET. As to conditions: in vivo, 0.375 h.
Series [29] is described as follows: Drug level in normal rhesus monkey cerebellum assessed as standard uptake value at 152.9 MBq, iv after 1.5 mins by microPET. As to conditions: in vivo, 0.025 h. The gist of the method: (§2)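 One normal rhesus monkey received each tracer via the vena saphena, with 1 day between injections. Dynamic μPET ran 180 min for 18F tracers (5×60 s, 5×120 s, 9×300 s, 12×600 s) and 90 min for the 11C tracer (5×60 s, 5×120 s, 9×300 s, 3×600 s). Filtered back-projection reconstruction (RAMP filter) was used. Time-activity curves were drawn to give regional SUV.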

The nature of series [30]: Drug level in normal rhesus monkey cerebellum assessed as standard uptake value at 152.9 MBq, iv after 42.5 mins by microPET. As to conditions: in vivo. In short, it runs like this:
as §2

A short description of series [31]: Drug level in normal rhesus monkey frontal cortex assessed as standard uptake value at 152.9 MBq, iv after 65 mins by microPET. As to conditions: in vivo. The gist of the method: (§3)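 Single normal rhesus monkey; tracer given iv via the vena saphena, 1 day apart from the other tracer injections. Dynamic μPET ran 90 min (5×60 s, 5×120 s, 9×300 s, 3×600 s). Images were reconstructed by filtered back projection with a RAMP filter. Regional time-activity curves were expressed as SUV.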

Series [32] in a line: Drug level in normal rhesus monkey frontal cortex assessed as standard uptake value at 152.9 MBq, iv after 85 mins by microPET. As to conditions: in vivo. In short, it runs like this: as §3
The nature of series [33]: Drug level in normal rhesus monkey thalamus assessed as standard uptake value at 152.9 MBq, iv after 1.5 mins by microPET. As to conditions: in vivo, 0.025 h.
The nature of series [34]: Drug level in normal rhesus monkey thalamus assessed as standard uptake value at 152.9 MBq, iv after 22.5 mins by microPET. As to conditions: in vivo, 0.375 h.
Series [35] can be described thus: Drug level in normal rhesus monkey pons assessed as standard uptake value at 152.9 MBq, iv after 37.5 mins by microPET. As to conditions: in vivo, 0.625 h.
Series [36] is described as follows: Drug level in normal rhesus monkey parietal cortex assessed as standard uptake value at 152.9 MBq, iv after 75 mins by microPET. As to conditions: in vivo, 1.25 h.

With `CNc1ccc2nc(-c3ccc([18F])cc3)sc2c1`, the SUV is on record as 4.757 in series [1]; 5.471 in [2]; 3.799 in series [3]; 3.757 in [4]; 2.705 in series [5]; 5.301 in series [6]. The SUV is 2.545 in series [7], 1.384 in series [8] and 5.813 in series [9].
For `CN(C)c1ccc2nc(-c3ccc([18F])cc3)sc2c1`, the SUV came out at 1.79 in series [10]; 1.23 in series [11]; 1.55 in series [12]; 1.52 in [13]; 2.12 in [14]; 1.28 in series [15]. The SUV in series [16] came to 1.72; in series [17] it was 2.16; in [18], 2.26; in series [19], 1.46; in [20], 1.43; in series [21], 1.99. Moreover, in [22], the SUV came to 2.01.
As for `Nc1ccc2nc(-c3ccc([18F])cc3)sc2c1`, the SUV was 4.73 in [23]; 4.84 in series [24]; 5.05 in [25]; 5.44 in [26]; 5.33 in [27]; 4.93 in [28].
`[11CH3]Nc1ccc(-c2nc3ccc(O)cc3s2)cc1` [PITTSBURGH COMPOUND B]: the SUV in series [29] came to 0.677; in series [30], 0.936; in series [31], 0.653; in series [32], 0.625; in [33], 0.487; in series [34] it was 1.903. In addition, the SUV was 1.229 in [35] and 0.682 in series [36].
